Where two headings read alike, the source gives them in different places.
Legend:
P. falciparum Dd2 = test: In vitro P. falciparum blood-stage growth inhibition assay; format: cell-based, Plasmodium falciparum
[1] = test system: P. falciparum 3D7 stage IV–V gametocytes; test: In vitro transmission-blocking assay; format: cell-based, Plasmodium falciparum
In short: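 3D7 cultures were treated 3 days with 50 mM N-acetyl-D-glucosamine to remove asexual parasites. Stage IV–V gametocytes were then isolated on a discontinuous Percoll gradient. Gametocytes (1.0 × 10^5 per well) were incubated with compound for 72 h. Viability was measured by CellTiter-Glo luminescence.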

Solubility assay in PBS = format: physicochemical; settings: for PBS solubility: PBS pH 7.4 with 1% DMSO
In short: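 Compound was prepared at 100 µM in triplicate, both in 100% DMSO and in PBS pH 7.4 with 1% DMSO. Samples were shaken at 750 r.p.m. for 18 h at room temperature. Analysis was by UPLC–MS with single-ion detection. PBS response was fitted to a two-point calibration built from the DMSO samples.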

P. falciparum NITD609^R = test: Blood-stage growth inhibition, P. falciparum NITD609^R strain; format: cell-based, Plasmodium falciparum
In short: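 Asexual blood-stage parasites were cultured to 3–8% parasitaemia, counted on Giemsa smears, and diluted in medium to 2.0% parasitaemia and 2.0% haematocrit. This suspension was added to compound dispensed from DMSO, giving a final 1% parasitaemia and 1% haematocrit, with mefloquine as control. Plates were incubated for 72 h at 37 °C. Growth was read by SYBR Green I fluorescence in Tris/EDTA/saponin/Triton X-100 lysis buffer.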

[2] = test system: parasite cytosolic Na^+ concentration; test: Parasite cytosolic Na+ concentration measurement; format: cell-based, Plasmodium falciparum; settings: after treatment
[3] = test system: Mammalian cells (HepG2, A549, and HEK293); test: Mammalian cell cytotoxicity; format: cell-based; settings: initial characterization
In short: (§1)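 HepG2, A549 or HEK293 cells were grown in DMEM with 10% FBS and 1% antibiotic–antimycotic and tested mycoplasma-free. Cells (1 × 10^6) were seeded one day before treatment. They were exposed to ascending compound doses for 72 h, and viability was read by CellTiter-Glo.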

[4] = Plasma protein binding assay; format: in vitro ADME
In short: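 Binding was measured by equilibrium dialysis in a RED device. Compound at 5 µM, in duplicate, was placed in mouse plasma (0.95% acetonitrile, 0.05% DMSO) against PBS pH 7.4. Incubation was 5 h at 37 °C with 350 r.p.m. orbital shaking. Both sides were analysed by UPLC–MS with single-ion detection.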

[5] = Metabolic stability assay, mouse liver microsomes; format: in vitro ADME
In short: (§2)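 Liver microsomes (0.2 mg ml−1) were incubated with compound (0.5 and 5 µM) plus NADPH for 0, 10 and 90 min. Human microsomes or mouse CD-1 microsomes were used, as named in each line. Compound depletion was measured by LC–MS/MS and used to estimate Km, Vmax and half-life.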

[6] = Metabolic stability assay, human liver microsomes; format: in vitro ADME
In short: as §2

HepG2 cell line = test: Mammalian cell cytotoxicity assay; format: cell-based, human; settings: for CC50: read-out: HepG2 CC50, 72 h; for Cytotoxicity: HepG2 cell line
In short: as §1

hERG channel = hERG channel (Homo sapiens, UniProt Q12809); test: hERG channel inhibition assay; format: cell-based; settings: read-out: hERG IC50; IKr
In short: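 hERG current was measured in hERG-expressing cell lines by automated patch clamp (QPatch-HTX).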

[7] = Mouse pharmacokinetics assay; format: in vivo; settings: CD-1 mice; for AUC0-t: t = 24 h
In short: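 Female CD-1 mice received single intravenous and oral doses. Parameters were estimated by non-compartmental analysis.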

[8] = test system: P. falciparum (NF54) gametocytes; test: In vitro transmission-blocking imaging assay; format: cell-based, Plasmodium falciparum
In short: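 Highly synchronous NF54 pf-LUC-GFP gametocytes were induced from a single asexual cycle. They were exposed to 16 compound doses, with final controls of 0.4% DMSO and 5 µM puromycin, for 72 h at 37 °C under 5% CO2/5% O2/90% N2 and 60% humidity. MitoTracker Red CM-H2XRos was then added overnight, and plates were imaged after ≥1 h at room temperature. IC50 came from a 4-parameter variable-slope fit.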

[9] = test system: P. falciparum (NF54) male and female stage-V gametocytes; test: Dual gamete formation assay; format: cell-based, Plasmodium falciparum
[10] = test system: P. falciparum (NF54) liver stage; test: In vitro P. falciparum liver-stage assay; format: cell-based, Plasmodium falciparum
[11] = test system: P. berghei (ANKA) liver stage; test: In vitro P. berghei liver-stage assay; format: cell-based, Plasmodium berghei; settings: P. berghei (ANKA), Liver stage
In short: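 HepG2 cells (~17,500 per well, in duplicate) were cultured 18–24 h, then the medium was exchanged and compound added. After 1 h, 4,000 P. berghei ANKA GFP–luc sporozoites per well were added, freshly dissected from A. stephensi mosquitoes. Plates were spun 10 min at 1,000 r.p.m. and incubated 48 h at 37 °C. Parasite load was read by Bright-Glo luminescence.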

[12] = read-out: PfDd2 EC50, asexual blood-stage parasites (Dd2), SAR table
[13] = read-out: Pf, Dd2 EC50, blood stage
[14] = printed in the IV (3) column, PO (10) vs IV (3) mg/kg
[15] = P. falciparum (Dd2), Blood stage

Sequence of hERG channel (Q12809 whole entry): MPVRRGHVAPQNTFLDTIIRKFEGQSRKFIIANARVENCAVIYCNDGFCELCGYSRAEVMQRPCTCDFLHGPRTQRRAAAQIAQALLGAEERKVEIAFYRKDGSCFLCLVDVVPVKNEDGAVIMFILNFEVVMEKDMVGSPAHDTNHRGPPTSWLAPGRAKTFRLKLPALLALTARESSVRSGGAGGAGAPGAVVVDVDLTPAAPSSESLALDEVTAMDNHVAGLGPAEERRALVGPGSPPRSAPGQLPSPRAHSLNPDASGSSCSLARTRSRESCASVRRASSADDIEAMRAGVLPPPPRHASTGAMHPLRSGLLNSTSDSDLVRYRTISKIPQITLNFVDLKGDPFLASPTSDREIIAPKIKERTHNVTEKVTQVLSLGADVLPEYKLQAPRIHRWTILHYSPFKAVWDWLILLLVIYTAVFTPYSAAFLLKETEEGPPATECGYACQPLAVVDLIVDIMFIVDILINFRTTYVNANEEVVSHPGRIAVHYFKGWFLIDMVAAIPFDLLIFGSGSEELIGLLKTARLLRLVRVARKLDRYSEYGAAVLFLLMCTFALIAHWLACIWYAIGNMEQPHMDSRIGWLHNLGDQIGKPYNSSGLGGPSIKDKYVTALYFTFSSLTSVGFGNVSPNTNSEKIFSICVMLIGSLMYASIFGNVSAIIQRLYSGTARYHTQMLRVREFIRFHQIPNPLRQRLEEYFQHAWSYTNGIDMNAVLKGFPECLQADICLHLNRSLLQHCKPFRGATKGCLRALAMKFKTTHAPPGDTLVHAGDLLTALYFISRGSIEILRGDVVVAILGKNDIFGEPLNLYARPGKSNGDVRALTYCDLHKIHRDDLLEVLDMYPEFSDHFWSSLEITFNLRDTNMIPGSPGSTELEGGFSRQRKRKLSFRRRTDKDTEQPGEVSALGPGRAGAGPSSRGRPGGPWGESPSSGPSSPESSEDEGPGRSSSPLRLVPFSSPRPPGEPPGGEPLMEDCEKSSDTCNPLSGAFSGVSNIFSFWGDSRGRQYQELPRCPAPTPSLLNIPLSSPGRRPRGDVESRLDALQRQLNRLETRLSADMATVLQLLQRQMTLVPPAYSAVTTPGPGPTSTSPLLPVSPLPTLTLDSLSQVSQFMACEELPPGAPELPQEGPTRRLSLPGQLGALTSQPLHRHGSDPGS

COc1ccc(NC(=O)N2CCCCN3[C@H](CO)[C@H](c4ccc(C#Cc5ccccc5C#N)cc4)[C@@H]3C2)cc1 [BRC4873]
EC50 (P. falciparum Dd2; [12]): 261 nM

COc1ccc(-c2ccccc2[C@H]2[C@@H](C#N)N(C(=O)C3CCCC3)[C@H]2CO)cc1 [BRD0026]
EC50 (P. falciparum Dd2; read-out: EC50, asexual blood stages, in vitro): 346 nM
EC50 ([1]; read-out: EC50, late-sexual blood stages, in vitro): 1980 nM
Solubility (in words) (Solubility assay in PBS; initial characterization): good solubility
Potency against Pf NITD609^R (P. falciparum NITD609^R; relative to Dd2): selectively reduced potency
EC50 (P. falciparum NITD609^R; strain carrying a point mutation in P. falciparum ATPase4): 1770 nM
Parasite cytosolic Na^+ concentration [2]: rapid increase
Cytotoxicity (in words) [3]: low cytotoxicity

COc1ccc(NC(=O)N2CCCCCN3[C@H](CO)[C@H](c4ccc(C#Cc5ccccc5)cc4)[C@@H]3C2)cc1 [BRD0185]
EC50 (P. falciparum Dd2; [12]): 87 nM

COc1ccc(NC(=O)N2CCCCN3[C@H](CN)[C@H](c4ccc(C#Cc5ccccc5)cc4)[C@@H]3C2)cc1 [BRD1095]
EC99.9 (P. falciparum Dd2; P. falciparum Dd2): 60 nM
EC50 (P. falciparum Dd2; [13]): 10 nM
EC50 (P. falciparum Dd2; [12]): 10 nM
PBS solubility (Solubility assay in PBS): 25 µM
Mouse Plasma protein binding [4]: 99.3%
Mouse Clint [5]: < 20 µL/min/mg
Human Clint [6]: < 20 µL/min/mg
CC50 (HepG2 cell line): 15.6 µM
IC50 (hERG channel): 5.1 µM
AUC0-inf ([7]; IV (3) mg/kg): 14.9 µM·h
CL ([7]; IV (3) mg/kg): 6.7 mL/min/kg
MRT0-inf ([7]; IV (3) mg/kg): 39.2 h
Vss ([7]; IV (3) mg/kg): 16 L/kg
AUC0-t ([7]; IV (3) mg/kg): 7 ^¶ µM*hr
Cmax ([7]; PO (10) mg/kg): 600 nM
T1/2 ([7]; PO (10) mg/kg): 28.8 h
Tmax ([7]; PO (10) mg/kg): 4 h
AUC0-t ([7]; PO (10) mg/kg): 11.7 ^¶ µM*hr
F [7, 14]: 50%

COc1ccc(NC(=O)N2CCCCN3[C@H](CO)[C@H](c4ccc(C#Cc5ccccc5)cc4)[C@]3(CO)C2)cc1 [BRD2936]
EC50 (P. falciparum Dd2; [12]): 1870 nM

COc1ccc(NC(=O)N2CCCCN3[C@H](COCCC(=O)O)[C@H](c4ccc(C#Cc5ccccc5)cc4)[C@@H]3C2)cc1 [BRD3316]
EC50 (P. falciparum Dd2; [15]): 19 nM
EC50 (P. falciparum Dd2; [13]): 23 nM
EC50 (P. falciparum Dd2; [12]): 22 nM
PBS solubility (Solubility assay in PBS): 91 µM
Mouse Clint [5]: 38 µL/min/mg
Human Clint [6]: 34 µL/min/mg
Cytotoxicity (HepG2 cell line): no significant cytotoxicity
CC50 (HepG2 cell line): > 50 µM
IC50 (hERG channel): > 10 µM
AUC0-inf ([7]; IV (3.2) mg/kg): 13.2 µM·h
CL ([7]; IV (3.2) mg/kg): 7.1 mL/min/kg
MRT0-inf ([7]; IV (3.2) mg/kg): 3.3 h
T1/2 ([7]; IV (3.2) mg/kg): 2.3 h
Vss ([7]; IV (3.2) mg/kg): 1.4 L/kg
AUC0-inf ([7]; PO (13) mg/kg): 33.5 µM·h
Cmax ([7]; PO (13) mg/kg): 6800 nM
F ([7]; PO (13) mg/kg): 63%
MRT0-inf ([7]; PO (13) mg/kg): 3.9 h
T1/2 ([7]; PO (13) mg/kg): 2.4 h
Tmax ([7]; PO (13) mg/kg): 1 h
AUC0-t ([7]; PO (13) mg/kg): 33.5 ^¶ µM*hr

COc1ccc(NC(=O)N2CCCCN3[C@H](CO)[C@H](c4ccc(C#Cc5ccccc5)cc4)[C@@H]3C2)cc1 [BRD3444]
EC50 (P. falciparum Dd2; [15]): 9 nM
EC50 (P. falciparum Dd2; [13]): 9 nM
EC50 (P. falciparum Dd2; [12]): 11 nM
Potency across P. falciparum Dd2, PfscDHODH and Pf NITD609^R (P. falciparum Dd2; three P. falciparum strains): equipotent
EC50 ([1]; P. falciparum (3D7), Gametocyte (IV-V)): 663 nM
EC50 ([8]; read-out: EC50, early (E, stages I–III) gametocytes): 282 nM
EC50 ([8]; read-out: EC50, late (L, stages IV–V) gametocytes): 1440 nM
EC50 ([9]; read-out: EC50, gamete formation, female (F)): 804 nM
EC50 ([9]; read-out: EC50, gamete formation, male): ~1000 nM
EC50 [10]: 1310 nM
EC50 [11]: 140 nM
PBS solubility (Solubility assay in PBS): < 1 µM
Mouse Plasma protein binding [4]: 99.9%
Mouse Clint [5]: 248 µL/min/mg
Human Clint [6]: 142 µL/min/mg
Cytotoxicity (HepG2 cell line): no significant cytotoxicity
CC50 (HepG2 cell line): > 50 µM
IC50 (hERG channel): 5.2 µM
AUC0-inf ([7]; IV (3) mg/kg): 1.4 µM·h
CL ([7]; IV (3) mg/kg): 72 mL/min/kg
MRT0-inf ([7]; IV (3) mg/kg): 2.8 h
T1/2 ([7]; IV (3) mg/kg): 3.7 h
Vss ([7]; IV (3) mg/kg): 12 L/kg
AUC0-t ([7]; IV (3) mg/kg): 1.2 ^¶ µM*hr
AUC0-inf ([7]; PO (10) mg/kg): 4 µM·h
Cmax ([7]; PO (10) mg/kg): 600 nM
T1/2 ([7]; PO (10) mg/kg): 3.2 h
Tmax ([7]; PO (10) mg/kg): 0.5 h
AUC0-t ([7]; PO (10) mg/kg): 4 ^¶ µM*hr
F [7, 14]: 86%

COc1ccc(NC(=O)N2CCCCN3[C@H](CN(C)C(C)C)[C@H](c4ccc(C#Cc5ccccc5)cc4)[C@@H]3C2)cc1 [BRD4716]
EC50 (P. falciparum Dd2; [12]): 24 nM

Reference: PMC5515376 (Nature, 2016)
